Data: ChEMBL document CHEMBL1138826, “New 1,4-dihydropyridines endowed with NO-donor and calcium channel agonist properties” (J Med Chem, 2004)

Experiments:
[1] = species: Rattus norvegicus; assay: Capacity to increase [Ca2+] entry into the vascular smooth muscle was evaluated on rat aorta strips partially depolarized with 10 mM K+ relative to 50 mM KCl; assay type: functional, Muscle tissue
Procedure, shortened: (§1)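 Thoracic aorta cut helically, endothelium removed, three strips per vessel, 0.7 g tension, isotonic recording. Equilibrated 1 h, then depolarized twice with 50 mM KCl at 60 min intervals. Cumulative contraction curves run in 10 mM KCl, protected from light. EC50 is the mean of 5-7 determinations.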

[2] = biological target: T1, Voltage-gated L-type calcium channel (Rattus norvegicus, UniProt P22002+Q02485+P27732); assay: Effect on L-type [Ca2+] channels of rat RIN-m5F insulinoma cells in 10 mM Ba2+, -60 mV holding potential at 3 uM, -20 mV; assay type: functional
Procedure, shortened: (§2)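 Whole-cell patch clamp on cultured rat insulinoma RINm5F cells at 22 °C. External solution (mM): 125 NaCl, 10 BaCl2, 1 MgCl, 10 HEPES pH 7.3, 300 nM TTX. Internal solution CsCl/TEACl/EGTA-based with ATP and GTP. Held at -60 mV, stepped to -20 mV, returned to -40 mV. Compounds at 3 µM by fast superfusion. Result is % increase of L-type Ba2+ current, after subtracting the current insensitive to 3 µM nifedipine; 5-22 cells.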

[3] = species: Rattus norvegicus; assay: Positive inotropic activity on rat papillary muscle electrically stimulated by unipolar square wave pulses; assay type: functional; conditions: Muscle tissue
Procedure, shortened: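 Electrically driven rat papillary muscle, 90 min equilibration. Cumulative curves in half-log steps, each step after a plateau, in the presence of 1 µM propranolol and 0.1 µM prazosin added 15 min beforehand. One curve per tissue. EC50 is the mean of 5-7 determinations.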

[4] = species: Rattus norvegicus; assay: Capacity to increase [Ca2+] entry into the vascular smooth muscle was evaluated on rat aorta strips partially depolarized with 10 mM K; assay type: functional; conditions: Muscle tissue; procedure, shortened: as §1
[5] = biological target: T1, Voltage-gated L-type calcium channel; assay: Agonistic potency, mean percentage of increased Ba2+ currents at -20 mV; Range = 200-240%; assay type: functional; procedure, shortened: as §2
[6] = species: Rattus norvegicus; assay: Capacity to increase [Ca2+] entry into the vascular smooth muscle was evaluated on rat aorta strips partially depolarized with 10 mM K+ in the presence of 1 uM ODQ.; assay type: functional; conditions: Muscle tissue
Procedure, shortened: (§3)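 Endothelium-denuded rat thoracic aorta strips under 0.7 g tension, precontracted twice with 50 mM KCl. Cumulative contraction curves in 10 mM KCl, in light-protected conditions, with 1 µM ODQ added at least 15 min before the first agonist concentration. EC50 is the mean of 5-7 determinations.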

[7] = species: Rattus norvegicus; assay: Positive inotropic activity on rat papillary muscle electrically stimulated by unipolar square wave pulses in the presence of 1 uM ODQ.; assay type: functional; conditions: Muscle tissue
Procedure, shortened: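 Electrically stimulated rat papillary muscle with 1 µM propranolol and 0.1 µM prazosin, plus 1 µM ODQ added at least 15 min before the first dose. Cumulative half-log concentration-response curve, one per tissue, after 90 min equilibration. EC50 is the mean of 5-7 determinations.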

[8] = species: Rattus norvegicus; assay: Capacity to increase [Ca2+] entry into the vascular smooth muscle was evaluated on rat aorta strips partially depolarized with 10 mM K+ relative to 50 mM KCl in the presence of 1 uM ODQ.; assay type: functional, Muscle tissue; procedure, shortened: as §3
[9] = species: Rattus norvegicus; assay: Capacity to increase [Ca2+] entry into the vascular smooth muscle was evaluated on rat aorta strips partially depolarized with 10 mM K+; No effect; assay type: functional, Muscle tissue; procedure, shortened: as §1

COC(=O)C1=C(C)NC(C)=C([N+](=O)[O-])C1c1ccccc1C(F)(F)F (stereo unspecified)
Max [1]: 84%
Increase [2]: 320%
EC50 [3]: 170 nM
EC50 [4]: 18 nM

CO/C(O)=C1/C(C)=NC(C)=C([N+](=O)[O-])C1c1ccccc1OCc1nonc1C#N (stereo unspecified)
Max [1]: 62%
EC50 [3]: 1500 nM
EC50 [4]: 120 nM
Agonistic potency [5]: < 240%

CO/C(O)=C1/C(C)=NC(C)=C([N+](=O)[O-])C1c1ccccc1OCc1no[n+]([O-])c1C#N (stereo unspecified)
Max [1]: 0%
EC50 [6]: 210 nM
EC50 [7]: 5000 nM
Max [8]: 29%
EC50 [3]: 5200 nM
EC50 [9]: Not Active
Agonistic potency [5]: < 240%

CO/C(O)=C1/C(C)=NC(C)=C([N+](=O)[O-])C1c1ccccc1OCc1nonc1C (stereo unspecified)
Max [1]: 85%
EC50 [3]: 820 nM
EC50 [4]: 57 nM
Agonistic potency [5]: < 240%

CO/C(O)=C1/C(C)=NC(C)=C([N+](=O)[O-])C1c1ccccc1OCc1no[n+]([O-])c1C (stereo unspecified)
Max [1]: 80%
EC50 [6]: 110 nM
EC50 [7]: 1300 nM
Max [8]: 83%
EC50 [3]: 1200 nM
EC50 [4]: 100 nM
Agonistic potency [5]: < 240%
